The record followed here is ChEMBL document CHEMBL4130523, “Targeting the Allosteric Site of Oncoprotein BCR-ABL as an Alternative Strategy for Effective Target Protein Degradation” (ACS Med Chem Lett, 2017).

For orientation: IC50 means the midpoint of a concentration-inhibition curve.

The structures appear in SMILES notation. Activity calls are given as the source filed them. No cut-off for these calls is given here.

For assay [1], the target named is Tyrosine-protein kinase ABL1 (Homo sapiens, UniProt P00519). The assay can be described thus: Inhibition of recombinant human His-tagged full length ABL1 allosteric site expressed in baculovirus expression system by TR-FRET assay.
Assay [2] concerns the target Baculoviral IAP repeat-containing protein 2 (Homo sapiens, UniProt Q13490). Kind of assay: Inhibition of recombinant human His-tagged cIAP1 (Leu250 to Gly350 residues) expressed in Escherichia coli by TR-FRET assay. Background: In TR-FRET formats the signal depends on donor and acceptor labels being close together.
For assay [3], the target named is E3 ubiquitin-protein ligase XIAP (Homo sapiens, UniProt P98170). The assay can be described thus: Inhibition of recombinant human His-tagged XIAP (Asn252 to Thr356 residues) expressed in Escherichia coli by TR-FRET assay.
Assay [4] has as its target Baculoviral IAP repeat-containing protein 3 (Homo sapiens, UniProt Q13489). Kind of assay: Inhibition of recombinant human His-tagged cIAP2 (Gln238 to Ser349 residues) expressed in Escherichia coli by TR-FRET assay.
Assay [5] addresses Baculoviral IAP repeat-containing protein 2/Tyrosine-protein kinase ABL1/Breakpoint cluster region protein (Homo sapiens) (UniProt P00519+P11274+Q13490). Kind of assay: Induction of cIAP1-mediated BCR-ABL degradation in human K562 cells at 100 nM after 6 hrs by Western blot analysis relative to beta-actin. Format: cell-based. An outline of the steps:
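K562 cells were treated for 6 h with test agent at graded concentrations, or with IAP ligand 4 at 10 μM as competitor. BCR-ABL was then immunoblotted. BCR-ABL band intensity was normalized to β-actin and expressed relative to a vehicle control set at 100. Means ± standard deviation, n = 3.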
A general note: A western blot detects proteins with antibodies after separation by electrophoresis.

Assay [6] concerns the target T1, Bcr/Abl fusion protein (Homo sapiens) (UniProt P00519+P11274). The assay can be described thus: Inhibition of BCR-ABL in human K562 cells assessed as reduction in CrkL phosphorylation at 100 nM after 6 hrs by Western blot analysis. Format: cell-based. In a few lines:
(§1)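 K562 cells were exposed to 100 nM compound for 6 h. Lysates were immunoblotted for phosphorylated STAT5 and phosphorylated CrkL, which are BCR-ABL substrates, alongside phosphorylated BCR-ABL.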

The target in assay [7] is T1, Bcr/Abl fusion protein (Homo sapiens). Kind of assay: Inhibition of BCR-ABL in human K562 cells assessed as reduction in STAT5 phosphorylation at 100 nM after 6 hrs by Western blot analysis. Format: cell-based. An outline of the steps: as §1
Assay [8] shares this target. The assay can be described thus: Inhibition of BCR-ABL phosphorylation in human K562 cells at 100 nM after 6 hrs by Western blot analysis relative to beta-actin. Format: cell-based.
Assay [9] concerns K562. Kind of assay: Growth inhibition of human K562 cells up to 1000 nM after 48 hrs by WST-8 assay. Format: functional, cell-based. An outline of the steps: (§2)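 Cells exposed for 48 h to a graded concentration series of compound. Growth was read per well and reported as mean ± standard deviation of triplicate (n = 3) determinations.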
The next assay relates to Jurkat. Kind of assay: Growth inhibition of human Jurkat cells up to 1000 nM after 48 hrs by WST-8 assay. Format: functional, cell-based. In a few lines:
as §2

Assay [10] deals with K562. Kind of assay: Growth inhibition of human K562 cells at >= 100 nM after 48 hrs by WST-8 assay. Format: functional, cell-based. In a few lines:
as §2
On the technique in general: Formazan colour is commonly taken as a measure of viable cells.

The next assay concerns MOLT-4. Kind of assay: Growth inhibition of human MOLT4 cells up to 1000 nM after 48 hrs by WST-8 assay. Format: functional, cell-based. An outline of the steps:
as §2

Another assay has as its system KCL-22. Kind of assay: Growth inhibition of human KCL22 cells up to 1000 nM after 48 hrs by WST-8 assay. Format: functional, cell-based. In a few lines:
as §2

T1 sequence (P00519 whole entry, looked up, the tested form may be a part): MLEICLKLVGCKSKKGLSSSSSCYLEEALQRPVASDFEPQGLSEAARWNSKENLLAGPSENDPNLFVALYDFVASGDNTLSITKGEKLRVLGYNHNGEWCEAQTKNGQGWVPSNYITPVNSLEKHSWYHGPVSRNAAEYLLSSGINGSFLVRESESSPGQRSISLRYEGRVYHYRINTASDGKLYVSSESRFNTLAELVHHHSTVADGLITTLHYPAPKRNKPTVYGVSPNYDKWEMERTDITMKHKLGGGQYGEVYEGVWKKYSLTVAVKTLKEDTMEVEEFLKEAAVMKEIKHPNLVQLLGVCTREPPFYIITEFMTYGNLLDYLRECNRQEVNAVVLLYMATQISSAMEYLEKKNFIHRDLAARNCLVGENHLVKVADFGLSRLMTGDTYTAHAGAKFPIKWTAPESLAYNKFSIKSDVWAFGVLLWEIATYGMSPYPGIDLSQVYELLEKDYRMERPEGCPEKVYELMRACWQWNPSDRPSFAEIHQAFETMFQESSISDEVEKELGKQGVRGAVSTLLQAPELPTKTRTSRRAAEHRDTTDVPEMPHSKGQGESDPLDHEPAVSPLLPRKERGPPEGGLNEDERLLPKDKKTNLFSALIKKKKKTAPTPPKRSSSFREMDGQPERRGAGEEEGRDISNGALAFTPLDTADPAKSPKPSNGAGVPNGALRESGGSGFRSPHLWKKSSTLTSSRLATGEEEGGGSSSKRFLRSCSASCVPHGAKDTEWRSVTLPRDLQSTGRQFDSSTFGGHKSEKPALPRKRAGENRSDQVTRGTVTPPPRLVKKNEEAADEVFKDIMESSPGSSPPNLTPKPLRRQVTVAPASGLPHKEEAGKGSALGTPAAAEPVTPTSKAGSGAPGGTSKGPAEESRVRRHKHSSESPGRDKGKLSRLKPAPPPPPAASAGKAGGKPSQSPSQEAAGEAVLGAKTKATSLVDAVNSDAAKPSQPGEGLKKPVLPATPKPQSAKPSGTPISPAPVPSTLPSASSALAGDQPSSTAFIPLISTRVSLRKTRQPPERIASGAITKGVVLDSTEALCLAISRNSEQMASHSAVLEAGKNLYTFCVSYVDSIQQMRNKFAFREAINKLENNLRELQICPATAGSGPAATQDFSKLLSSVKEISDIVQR
T1 sequence (P11274 whole entry, looked up, the tested form may be a part): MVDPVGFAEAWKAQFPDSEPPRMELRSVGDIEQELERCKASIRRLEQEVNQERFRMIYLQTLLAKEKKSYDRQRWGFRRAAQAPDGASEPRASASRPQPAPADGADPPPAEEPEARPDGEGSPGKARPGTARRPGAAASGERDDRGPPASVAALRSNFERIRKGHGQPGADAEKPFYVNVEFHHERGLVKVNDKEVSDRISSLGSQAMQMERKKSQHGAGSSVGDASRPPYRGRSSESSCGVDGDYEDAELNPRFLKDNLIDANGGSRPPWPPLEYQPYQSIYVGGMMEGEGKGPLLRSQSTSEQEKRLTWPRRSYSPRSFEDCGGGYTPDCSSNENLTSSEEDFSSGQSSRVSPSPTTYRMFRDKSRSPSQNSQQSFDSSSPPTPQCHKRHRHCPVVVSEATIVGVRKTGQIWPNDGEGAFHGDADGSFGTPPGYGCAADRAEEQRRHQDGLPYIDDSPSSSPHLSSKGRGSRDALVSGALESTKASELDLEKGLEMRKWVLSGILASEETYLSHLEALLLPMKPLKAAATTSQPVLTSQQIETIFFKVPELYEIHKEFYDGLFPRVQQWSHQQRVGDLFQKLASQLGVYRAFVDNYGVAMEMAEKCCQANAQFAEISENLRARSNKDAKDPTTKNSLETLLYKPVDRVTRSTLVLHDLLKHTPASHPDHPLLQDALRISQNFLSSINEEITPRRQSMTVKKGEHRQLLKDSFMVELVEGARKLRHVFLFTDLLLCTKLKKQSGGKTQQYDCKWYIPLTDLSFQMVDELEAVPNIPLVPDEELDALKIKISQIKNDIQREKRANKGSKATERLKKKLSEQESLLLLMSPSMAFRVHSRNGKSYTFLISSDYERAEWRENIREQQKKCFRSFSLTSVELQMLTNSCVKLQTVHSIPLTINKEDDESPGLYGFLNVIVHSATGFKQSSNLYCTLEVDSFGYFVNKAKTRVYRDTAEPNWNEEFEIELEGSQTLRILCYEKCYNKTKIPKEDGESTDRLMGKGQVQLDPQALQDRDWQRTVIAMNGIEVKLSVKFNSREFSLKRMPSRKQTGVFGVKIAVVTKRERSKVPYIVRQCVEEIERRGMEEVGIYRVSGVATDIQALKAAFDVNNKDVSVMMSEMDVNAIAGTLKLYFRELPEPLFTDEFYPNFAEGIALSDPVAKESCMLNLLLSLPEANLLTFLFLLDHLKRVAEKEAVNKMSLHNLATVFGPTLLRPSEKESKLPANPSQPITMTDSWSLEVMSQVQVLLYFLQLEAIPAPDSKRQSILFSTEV
Tyrosine-protein kinase ABL1, sequence (P00519 whole entry): as the sequence (P00519 whole entry, looked up, the tested form may be a part) above
Baculoviral IAP repeat-containing protein 2, sequence (Q13490 whole entry): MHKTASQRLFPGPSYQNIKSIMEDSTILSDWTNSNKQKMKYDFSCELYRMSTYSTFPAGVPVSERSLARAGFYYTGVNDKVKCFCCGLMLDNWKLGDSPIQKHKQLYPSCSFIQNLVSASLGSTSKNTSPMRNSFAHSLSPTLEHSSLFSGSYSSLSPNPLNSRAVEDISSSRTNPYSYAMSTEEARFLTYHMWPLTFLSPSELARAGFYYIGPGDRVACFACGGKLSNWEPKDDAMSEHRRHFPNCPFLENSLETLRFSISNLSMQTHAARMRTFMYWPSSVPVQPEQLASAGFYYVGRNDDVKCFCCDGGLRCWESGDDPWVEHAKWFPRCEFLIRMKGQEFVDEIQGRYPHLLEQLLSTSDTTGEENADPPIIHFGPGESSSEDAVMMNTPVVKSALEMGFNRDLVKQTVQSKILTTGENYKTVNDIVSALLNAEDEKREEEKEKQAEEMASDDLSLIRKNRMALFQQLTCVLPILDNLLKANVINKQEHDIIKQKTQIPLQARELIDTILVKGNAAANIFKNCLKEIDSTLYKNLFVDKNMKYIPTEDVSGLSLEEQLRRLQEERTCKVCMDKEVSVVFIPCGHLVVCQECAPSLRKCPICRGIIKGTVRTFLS
Baculoviral IAP repeat-containing protein 2/Tyrosine-protein kinase ABL1/Breakpoint cluster region protein (Homo sapiens), sequence (P00519 whole entry, looked up): as the sequence (P00519 whole entry, looked up, the tested form may be a part) above
Baculoviral IAP repeat-containing protein 2/Tyrosine-protein kinase ABL1/Breakpoint cluster region protein (Homo sapiens), sequence (P11274 whole entry, looked up): as the sequence (P11274 whole entry, looked up, the tested form may be a part) above
Baculoviral IAP repeat-containing protein 2/Tyrosine-protein kinase ABL1/Breakpoint cluster region protein (Homo sapiens), sequence (Q13490 whole entry, looked up): as the sequence (Q13490 whole entry) above
E3 ubiquitin-protein ligase XIAP, sequence (P98170 whole entry): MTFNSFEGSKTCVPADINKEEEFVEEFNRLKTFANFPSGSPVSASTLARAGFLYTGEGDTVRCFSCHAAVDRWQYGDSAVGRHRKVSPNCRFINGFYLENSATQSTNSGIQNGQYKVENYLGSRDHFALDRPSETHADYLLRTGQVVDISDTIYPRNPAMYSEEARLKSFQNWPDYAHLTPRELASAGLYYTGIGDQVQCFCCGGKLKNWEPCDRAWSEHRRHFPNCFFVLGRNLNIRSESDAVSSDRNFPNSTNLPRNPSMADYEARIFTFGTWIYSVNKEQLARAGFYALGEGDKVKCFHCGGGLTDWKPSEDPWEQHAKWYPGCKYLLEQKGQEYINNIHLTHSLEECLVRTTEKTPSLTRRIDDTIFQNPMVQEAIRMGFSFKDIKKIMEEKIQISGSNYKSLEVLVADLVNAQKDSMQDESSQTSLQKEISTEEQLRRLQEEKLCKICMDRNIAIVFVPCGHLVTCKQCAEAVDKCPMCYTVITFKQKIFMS
Baculoviral IAP repeat-containing protein 3, sequence (Q13489 whole entry): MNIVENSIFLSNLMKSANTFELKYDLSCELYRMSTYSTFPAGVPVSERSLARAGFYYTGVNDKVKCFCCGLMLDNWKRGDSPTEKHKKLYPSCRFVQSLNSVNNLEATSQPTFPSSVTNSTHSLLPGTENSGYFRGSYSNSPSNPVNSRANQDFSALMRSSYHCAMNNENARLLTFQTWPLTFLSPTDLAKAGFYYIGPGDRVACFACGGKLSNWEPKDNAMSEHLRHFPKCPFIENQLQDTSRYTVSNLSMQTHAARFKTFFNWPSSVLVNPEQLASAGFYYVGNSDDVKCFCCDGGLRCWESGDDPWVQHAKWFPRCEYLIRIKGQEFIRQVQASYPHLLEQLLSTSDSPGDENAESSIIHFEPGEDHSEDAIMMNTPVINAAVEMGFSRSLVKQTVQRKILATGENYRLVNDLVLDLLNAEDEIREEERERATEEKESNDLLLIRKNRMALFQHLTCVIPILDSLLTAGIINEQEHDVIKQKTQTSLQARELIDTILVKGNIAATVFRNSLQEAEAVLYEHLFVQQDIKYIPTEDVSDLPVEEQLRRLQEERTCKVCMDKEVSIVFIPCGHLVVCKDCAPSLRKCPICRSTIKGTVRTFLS

Consider `CN[C@@H](C)C(=O)N(C)[C@H](C(=O)N1CCC[C@H]1c1nc(C(=O)c2cccc(OCCOCCOCCNC(=O)C3CCN(c4ncc(C(=O)Nc5ccc(OC(F)(F)Cl)cc5)cc4-c4ccn[nH]4)C3)c2)cs1)C1CCCCC1` (stereo partly specified), for which the IC50 is 340 nM in [1], above 1000 nM in assay [2], above 1000 nM in assay [3] and above 1000 nM in [4]. Moreover, the fold change (FC) in [5] is 102.

For the molecule `COC(=O)C1CCN(c2ncc(C(=O)Nc3ccc(OC(F)(F)Cl)cc3)cc2-c2ccn[nH]2)C1` (stereo unspecified), in assay [1], the half-maximal inhibitory concentration (IC50) is 35 nM. The inhibition result in assay [6] and in assay [7] was “Active” throughout. In assay [8], this molecule came in with a fold change (FC) of 92.

Regarding `CN[C@@H](C)C(=O)N[C@H](C(=O)N1CCC[C@H]1c1nc(C(=O)c2cccc(OCCOCCOCCNC(=O)c3cccc(-c4cc(Nc5ccc(OC(F)(F)F)cc5)ncn4)c3)c2)cs1)C1CCCCC1`, the half-maximal inhibitory concentration (IC50) was 2000 nM in assay [1] and 220 nM in [2].

On to `CN[C@@H](C)C(=O)N[C@H](C(=O)N1CCC[C@H]1c1nc(C(=O)c2cccc(OC)c2)cs1)C1CCCCC1`, for which, in [2], the IC50 is 4.8 nM. The “growth inhibition (GI)” value with K562 [9] is “inactive”.

On to `CN[C@@H](C)C(=O)N[C@H](C(=O)N1CCC[C@H]1c1nc(C(=O)c2cccc(OCCOCCOCCNC(=O)C3CCN(c4ncc(C(=O)Nc5ccc(OC(F)(F)Cl)cc5)cc4-c4ccn[nH]4)C3)c2)cs1)C1CCCCC1` (stereo partly specified), for which the “growth inhibition (GI)” value with Jurkat and in the assay on MOLT-4 was “inactive” throughout. Besides, the IC50 in [1] is 360 nM; in assay [2], 86 nM. Besides, the “growth inhibition (GI)” value in the assay with K562 [10] and in the assay on KCL-22 was “Active” in each case. The inhibition entry in assay [6] and in [7] was “Active” throughout.
